Source: ChEMBL document CHEMBL1126922, “Synthesis of 2,4-disubstituted thiazoles and selenazoles as potential antitumor and antifilarial agents: 1. Methyl 4-(isothiocyanatomethyl)thiazole-2-carbamates, -selenazole-2- carbamates, and related derivatives” (J Med Chem, 1993)

Legend:
L1210 [1] = assay: Growth rate measured as ratio of population doubling time of control cells to that of treated L1210 cells at 100 uM; type: functional, Mus musculus
In short: (§1)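 L1210 cells were grown in static suspension at 38 °C in Fischer's medium with 10% heat-inactivated horse serum, with test compound present continuously for 3 days. Growth rate is the treated/control slope of semilog cell number versus time, calculated as control doubling time ÷ treated doubling time. If growth slowed during the run, the final rate at day 3 was used.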

L1210 [2] = assay: In vitro inhibitory concentration of compound against leukemia L1210 cells; type: functional, cell-based; settings: Mus musculus
In short: (§2)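 L1210 murine leukemia cells kept in static suspension culture at 38 °C in Fischer's medium with 10% heat-inactivated horse serum. Growth measured over 3 days with the compound present continuously at various concentrations. Growth rate = control doubling time / treated doubling time, using the final rate if growth slowed. IC50 = concentration that cuts growth rate to 50% of control.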

L1210 [3] = assay: Effect on protein synthesis in L1210 measured by inhibition of incorporation of [3H]leucine into acid insoluble material after 0 hours expressed as percent of control; type: functional, Mus musculus; design: scale not given: the % may be the effect or the level left
In short: (§3)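 100 μM compound and L-[3,4,5-3H]leucine (143 Ci/mmol, 1 μCi/mL) were added together to L1210 cells ((1-1.5) × 10^5 cells/mL) for a 1 h pulse, started at 0 h or 6 h after compound. Duplicate samples were chilled in ice-cold Puck's Saline G, washed, and precipitated with BSA plus 8% perchloric acid on ice for 30 min. The pellet was hydrolysed in 1 N NaOH at 37 °C and counted; results are % of control.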

L1210 [4] = assay: Effect on DNA synthesis in L1210 measured by inhibition of incorporation of [3H]dThd into acid insoluble material after 6 hours expressed as percent of control; type: functional, Mus musculus; design: scale not given: the % may be the effect or the level left
In short: (§4)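 L1210 cells given 100 μM compound together with [methyl-3H]dThd (20 Ci/mmol, 1 μCi/mL) or [5-3H]Urd (28.5 Ci/mmol, 1 μCi/mL). Label pulse lasted 1 h, started either at compound addition (0 h) or 6 h later. 3H in the acid-insoluble fraction was counted by liquid scintillation. Values are % of control, mean of two determinations in separate experiments, with range.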

L1210 [5] = assay: Effect on protein synthesis in L1210 measured by inhibition of incorporation of [3H]leucine into acid insoluble material after 6 hours expressed as percent of control; type: functional, Mus musculus; design: scale not given: the % may be the effect or the level left; in short: as §3
L1210 [6] = assay: Effect on DNA synthesis in L1210 measured by inhibition of incorporation of [3H]dThd into acid insoluble material after 0 hours expressed as percent of control; type: functional, Mus musculus; design: scale not given: the % may be the effect or the level left; in short: as §4
L1210 [7] = assay: Effect on RNA synthesis in L1210 measured by inhibition of incorporation of [3H]uridine into acid insoluble material after 0 hours expressed as percent of control; type: functional, Mus musculus; design: scale not given: the % may be the effect or the level left; in short: as §4
L1210 [8] = assay: Effect on RNA synthesis in L1210 measured by inhibition of incorporation of [3H]uridine into acid insoluble material after 6 hours expressed as percent of control; type: functional, Mus musculus; design: scale not given: the % may be the effect or the level left; in short: as §4
L1210 [9] = assay: Growth rate in leukemia L1210 cells at 100 uM; type: functional, Mus musculus; in short: as §1
L1210 [10] = assay: Growth rate measured as ratio of population doubling time of control cells to that of treated L1210 cells at 10 uM
L1210 [11] = assay: In vitro inhibitory concentration of compound against leukemia L1210 cells; No significant inhibition; type: functional, cell-based, Mus musculus; in short: as §2

Structure (SMILES) | GR (L1210 [1]) [%] | IC50 (L1210 [2]) [µM] | also measured
COC(=O)Nc1nc(CCl)c[se]1 | 103 | – | –
COC(=O)Nc1nc(CCCl)cs1 | 92 | – | –
COC(=O)Nc1nc(CN=C=S)cs1 | 0 | 3.2 | Effect (L1210 [3]): 58%; Effect (L1210 [4]): 56%; Effect (L1210 [5]): 48%; Effect (L1210 [6]): 88%; Effect (L1210 [7]): 74%; Effect (L1210 [8]): 67%
CCOC(=O)Cc1csc(NC(=O)OC)n1 | 104 | – | –
COC(=O)Nc1nc(CCN=C=S)cs1 | 0 | 26 | –
COC(=O)Nc1nc(CCO)cs1 | – | – | GR control (L1210 [9]): 102%
COC(=O)Nc1nc(CN=C=[Se])cs1 | 0 | 7.6 | –
COC(=O)Nc1nc(CN=C=S)c[se]1 | 31 | 22 | –
COC(=O)Nc1nc(CCI)cs1 | – | – | GR (L1210 [10]): 92%
COC(=O)Nc1nc(CCl)cs1 | 96 | – | IC50 (L1210 [11]): Not Active
